Results as given in PMC7106177 (International Immunopharmacology, 2004).
Converted amounts (≈) assume the structure as drawn.

Tests used:
Assay type in all cases: cell-based, human
[1] = tested on: eotaxin 1 production in HFL-1 cells; assay: eotaxin 1 production by TNF-α plus IL-4-stimulated HFL-1 cells; conditions: HFL-1, TNF-α/IL-4 stimuli for 48 h; calculated from ELISA data
Procedure, shortened: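 Collagen-plated HFL-1 cells are seeded at 5×10^4/well and adhered overnight. Test compound in 1% FBS medium, or vehicle, is added, and the cells are then stimulated with TNF-α 10 ng/ml plus IL-4 20 U/ml for 48 h at 37 °C. Eotaxin 1 in the supernatant is quantified by sandwich ELISA, with samples at least in duplicate. Values are mean±S.D. of three independent experiments, compared by t-test, and IC50 is derived from the ELISA data.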

[2] = tested on: HFL-1 cells; assay: cytotoxicity by LDH assay; conditions: calculated from LDH assay data; for CC30 (cytotoxicity), IL-8 condition: HFL-1, TNF-α stimuli for 24 h; for CC30 (cytotoxicity), eotaxin 1 condition: HFL-1, TNF-α/IL-4 stimuli for 48 h
Procedure, shortened: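 LDH leakage is measured in supernatants from the same HFL-1 cultures under both stimulation conditions: TNF-α 10 ng/ml for 24 h, or TNF-α plus IL-4 20 U/ml for 48 h. Test compound is in 1% FBS medium, and final EtOH or DMSO is mostly below 0.1%. LDH is read with a commercial LDH cytotoxicity kit.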

[3] = tested on: IL-8 production in HFL-1 cells; assay: IL-8 production by TNF-α-stimulated HFL-1 cells; conditions: for IL-8 production reduced to (% of stimulated control): 1000 μg/ml, P<0.001; for IL-8 production reduced to (% of stimulated control) / concentration at which significant inhibition of IL-8 production was observed: TNF-α 24 h; for concentration at which significant inhibition of IL-8 production was observed: P<0.01
Procedure, shortened: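 HFL-1 fetal lung fibroblasts are grown in Ham's F-12 with 15% heat-inactivated FBS on collagen, then seeded at 5×10^4 cells/well and adhered overnight. Test compound is added in 1% FBS medium, with vehicle controls, followed by TNF-α 10 ng/ml for 24 h at 37 °C. Supernatant IL-8 is measured by sandwich ELISA, at least in duplicate. Data are mean±S.D. of three experiments, analysed by Student's t-test, with IC50 calculated from the ELISA data.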

[4] = tested on: IL-8 mRNA in HFL-1 cells; assay: RT-PCR analysis of IL-8 mRNA expression; conditions: TNF-α-stimulated HFL-1
[5] = tested on: eotaxin 1 mRNA in HFL-1 cells; assay: RT-PCR analysis of eotaxin 1 mRNA expression; conditions: TNF-α plus IL-4-stimulated HFL-1

Compound	Eotaxin 1 IC50 [1]	CC30 (cytotoxicity), IL-8 condition [2]	CC30 (cytotoxicity), eotaxin 1 condition [2]	IL-8 production reduced to (% of stimulated control) [3]	concentration at which significant inhibition of IL-8 production was observed [3]	effect on IL-8 mRNA expression [4]	effect on eotaxin 1 mRNA expression [5]	IL-8 IC50 ([3]; HFL-1, TNF-α stimuli for 24 h, calculated from ELISA data)	doses needed to inhibit IL-8 and eotaxin 1 production ([3]; IL-8 and eotaxin 1 production, HFL-1)
CC1(C)[C@@H](O[C@H]2O[C@H](C(=O)O)[C@@H](O)[C@H](O)[C@H]2O[C@@H]2O[C@H](C(=O)O)[C@@H](O)[C@H](O)[C@H]2O)CC[C@]2(C)[C@H]3C(=O)C=C4[C@@H]5C[C@@](C)(C(=O)O)CC[C@]5(C)CC[C@@]4(C)[C@]3(C)CC[C@@H]12 [18α-GL, glycyrrhizin]	25 µg/mL	330 µg/mL (≈ 401 µM)	>1000 µg/mL	25%	more than 300 μg/ml	did not indicate significant effect			
CC1(C)[C@@H](O[C@H]2O[C@H](C(=O)O)[C@@H](O)[C@H](O)[C@H]2O[C@@H]2O[C@H](C(=O)O)[C@@H](O)[C@H](O)[C@H]2O)CC[C@]2(C)[C@H]3C(=O)C=C4[C@@H]5C[C@@](C)(C(=O)O)CC[C@]5(C)CC[C@@]4(C)[C@]3(C)CC[C@@H]12 [18β-GL, glycyrrhizin]	>300 µg/mL	>1000 µg/mL	>1000 µg/mL	25%	more than 300 μg/ml		did not inhibit it at the same doses	370 µg/mL	
CC1(C)[C@@H](O[C@H]2O[C@H](C(=O)O)[C@@H](O)[C@H](O)[C@H]2O[C@@H]2O[C@H](C(=O)O)[C@@H](O)[C@H](O)[C@H]2O)CC[C@]2(C)[C@H]3C(=O)C=C4[C@@H]5C[C@@](C)(C(=O)O)CC[C@]5(C)CC[C@@]4(C)[C@]3(C)CC[C@@H]12 [GL, Glycyrrhizin]									~1 mg/mL
